What was measured:
[1] = Metabolic stability in mouse plasma assessed as compound remaining after 10 mins; assay type: ADME, cell-free; conditions: read-out: Stability
Cannabinoid receptor 1 [2] = molecular target: T1, Cannabinoid receptor 1 (Homo sapiens, UniProt P21554); assay: Binding affinity to human cannabinoid CB1 receptor
Cannabinoid receptor 2 [3] = molecular target: T2, Cannabinoid receptor 2 (Homo sapiens, UniProt P34972); assay: Displacement of [3H]CP-55,940 from human recombinant cannabinoid CB2 receptor expressed in CHO cells at 1 uM; assay type: cell-based
Cannabinoid receptor 2 [4] = molecular target: T2, Cannabinoid receptor 2; assay: Displacement of [3H]CP-55,940 from human recombinant cannabinoid CB2 receptor expressed in CHO cells; assay type: cell-based
Cannabinoid receptor 1 [5] = molecular target: T1, Cannabinoid receptor 1; assay: Displacement of [3H]CP-55,940 from human recombinant cannabinoid CB1 receptor expressed in CHO cells; assay type: cell-based
Cannabinoid receptor 2 [6] = molecular target: T2, Cannabinoid receptor 2; assay: Binding affinity to human cannabinoid CB2 receptor
Outline: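 Membranes from sonicated CHO cells stably expressing human CB2 (about 100,000 cells/well). Incubated 120 min at 37 °C with 1 nM [3H]CP-55,940, test compound at 10^-10 to 10^-5 M, in TRIS pH 7.4 with 12 mM MgCl2 and 2% BSA. Nonspecific binding defined by 10 µM CP-55,940. Filtration and scintillation counting; duplicates. IC50 by nonlinear regression, converted to Ki by Cheng-Prusoff (Kd 11.8 nM).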

Homo sapiens = species: Homo sapiens; assay: Selectivity ratio of Ki for human recombinant cannabinoid CB1 receptor to Ki for human recombinant cannabinoid CB2 receptor
[7] = Lipophilicity, log P of the compound; assay type: physicochemical; conditions: octanol/water

T1 sequence (P21554 whole entry): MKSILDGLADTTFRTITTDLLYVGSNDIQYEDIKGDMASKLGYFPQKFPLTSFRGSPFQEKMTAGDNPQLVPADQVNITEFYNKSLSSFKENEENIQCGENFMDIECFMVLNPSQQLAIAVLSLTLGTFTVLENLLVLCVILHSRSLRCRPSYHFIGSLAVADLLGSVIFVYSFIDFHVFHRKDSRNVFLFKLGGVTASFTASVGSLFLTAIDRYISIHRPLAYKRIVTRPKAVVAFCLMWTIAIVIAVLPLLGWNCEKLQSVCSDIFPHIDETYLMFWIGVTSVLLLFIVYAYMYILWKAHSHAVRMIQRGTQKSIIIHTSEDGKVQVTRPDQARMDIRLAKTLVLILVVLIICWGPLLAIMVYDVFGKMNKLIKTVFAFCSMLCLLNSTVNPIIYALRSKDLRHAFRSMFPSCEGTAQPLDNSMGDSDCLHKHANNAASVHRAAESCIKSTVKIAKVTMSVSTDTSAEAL
T2 sequence (P34972 whole entry): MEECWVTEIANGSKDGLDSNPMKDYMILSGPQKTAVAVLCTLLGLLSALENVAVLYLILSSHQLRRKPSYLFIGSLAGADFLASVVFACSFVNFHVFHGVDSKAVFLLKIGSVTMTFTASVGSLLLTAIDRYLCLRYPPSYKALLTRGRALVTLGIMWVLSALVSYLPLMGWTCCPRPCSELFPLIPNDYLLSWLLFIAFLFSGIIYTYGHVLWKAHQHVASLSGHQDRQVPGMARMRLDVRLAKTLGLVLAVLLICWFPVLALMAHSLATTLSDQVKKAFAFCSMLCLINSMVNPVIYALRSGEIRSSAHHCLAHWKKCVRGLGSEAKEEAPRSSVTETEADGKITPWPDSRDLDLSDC

CCCCOc1c(O[11CH3])ccc2cc(C(=O)NC3CCCCC3)c(=O)[nH]c12
remaining at 10 min [1]: 24%
Ki (Cannabinoid receptor 1 [2]): > 1000 nM

O=C(CCCc1nc(-c2ccc(Cl)cc2)no1)Nc1ccc2c(c1)c1ccccc1n2CCF
inhibition (Cannabinoid receptor 2 [3]): 23%

O=C(CCCc1nc(-c2ccc(F)cc2Br)no1)Nc1ccc2c(c1)c1ccccc1n2CCCO
inhibition (Cannabinoid receptor 2 [3]): 9%

O=C(CCc1nc(-c2ccc(F)cc2)no1)Nc1ccc2c(c1)c1ccccc1n2CCO
Ki (Cannabinoid receptor 2 [4]): 1100 nM

O=C(CCc1nc(-c2ccc(Br)cc2F)no1)Nc1ccc2c(c1)c1ccccc1n2CCO
inhibition (Cannabinoid receptor 2 [3]): 35%

Cc1ccc(-c2noc(CCC(=O)Nc3ccc4c(c3)c3ccccc3n4CCO)n2)cc1
inhibition (Cannabinoid receptor 2 [3]): 10%

O=C(CCCc1nc(-c2ccc(F)cc2)no1)Nc1ccc2c(c1)c1ccccc1n2CCO
inhibition (Cannabinoid receptor 2 [3]): 12%

O=C(CCc1nc(-c2ccc(F)cc2Br)no1)Nc1ccc2c(c1)c1ccccc1n2CCCO
IC50 (Cannabinoid receptor 1 [5]): > 1000 nM
Ki (Cannabinoid receptor 2 [4]): 33 nM

Cc1ccc(-c2noc(CCCC(=O)Nc3ccc4c(c3)c3ccccc3n4CCCF)n2)cc1
inhibition (Cannabinoid receptor 2 [3]): 0%

CCCCOc1c(OCC[18F])ccc2cc(C(=O)NC3CCCCC3)c(=O)[nH]c12
remaining at 10 min [1]: 41%
Ki (Cannabinoid receptor 1 [2]): > 1000 nM

Cc1c(CCN2CCOCC2)c2cc(O[11CH3])ccc2n1C(=O)c1cccc(Cl)c1Cl
Ki (Cannabinoid receptor 1 [2]): 6000 nM
Ki (Cannabinoid receptor 2 [6]): 35 nM

Cc1ccc(-c2noc(CCC(=O)Nc3ccc4c(c3)c3ccccc3n4CCCF)n2)cc1
inhibition (Cannabinoid receptor 2 [3]): 13%

O=C(CCc1nc(-c2ccc(F)cc2Br)no1)Nc1ccc2c(c1)c1ccccc1n2CCCCF
inhibition (Cannabinoid receptor 2 [3]): 35%

O=C(CCc1nc(-c2ccc(F)cc2)no1)Nc1ccc2c(c1)c1ccccc1n2CCCF
inhibition (Cannabinoid receptor 2 [3]): 10%

Cc1ccc(-c2noc(CCCC(=O)Nc3ccc4c(c3)c3ccccc3n4CCCO)n2)cc1
inhibition (Cannabinoid receptor 2 [3]): 13%

O=C(CCc1nc(-c2ccc(F)cc2Br)no1)Nc1ccc2c(c1)c1ccccc1n2CCO
Ki (Cannabinoid receptor 2 [4]): 367 nM

O=C(CCCc1nc(-c2ccc(F)cc2)no1)Nc1ccc2c(c1)c1ccccc1n2CCCO
inhibition (Cannabinoid receptor 2 [3]): 19%

O=C(CCc1nc(-c2ccc(Cl)cc2)no1)Nc1ccc2c(c1)c1ccccc1n2CCCF
inhibition (Cannabinoid receptor 2 [3]): 43%

O=C(CCCc1nc(-c2ccc(F)cc2)no1)Nc1ccc2c(c1)c1ccccc1n2CCCF
inhibition (Cannabinoid receptor 2 [3]): 0%

Cc1ccc(-c2noc(CCC(=O)Nc3ccc4c(c3)c3ccccc3n4CCCO)n2)cc1
inhibition (Cannabinoid receptor 2 [3]): 28%

O=C(CCc1nc(-c2ccc(Cl)cc2)no1)Nc1ccc2c(c1)c1ccccc1n2CCO
Ki (Cannabinoid receptor 2 [4]): 990 nM

O=C(CCCc1nc(-c2ccc(F)cc2)no1)Nc1ccc2c(c1)c1ccccc1n2CCF
inhibition (Cannabinoid receptor 2 [3]): 25%

Cc1ccc(-c2noc(CCCC(=O)Nc3ccc4c(c3)c3ccccc3n4CCF)n2)cc1
inhibition (Cannabinoid receptor 2 [3]): 0%

O=C(CCCc1nc(-c2ccc(Cl)cc2)no1)Nc1ccc2c(c1)c1ccccc1n2CCO
Ki (Cannabinoid receptor 2 [4]): 584 nM

O=C(CCCc1nc(-c2ccc(F)cc2Br)no1)Nc1ccc2c(c1)c1ccccc1n2CCCF
inhibition (Cannabinoid receptor 2 [3]): 25%

O=C(CCCc1nc(-c2ccc(F)cc2Br)no1)Nc1ccc2c(c1)c1ccccc1n2CCO
inhibition (Cannabinoid receptor 2 [3]): 0%

O=C(CCCc1nc(-c2ccc(F)cc2Br)no1)Nc1ccc2c(c1)c1ccccc1n2CCF
Ki (Cannabinoid receptor 2 [4]): 559 nM

O=C(CCc1nc(-c2ccc(F)cc2)no1)Nc1ccc2c(c1)c1ccccc1n2CCCO
Ki (Cannabinoid receptor 2 [4]): 195 nM

Cc1s/c(=N\C(=O)C2C(C)(C)C2(C)C)n(CCO[11CH3])c1C
Ki (Cannabinoid receptor 1 [2]): 270 nM
Ki (Cannabinoid receptor 2 [6]): 0.64 nM

N#Cc1cc(F)ccc1-c1noc(CCC(=O)Nc2ccc3c(c2)c2ccccc2n3CCF)n1
IC50 (Cannabinoid receptor 1 [5]): > 1000 nM
Ki (Cannabinoid receptor 2 [4]): 858 nM

CCn1c2ccccc2c2cc(NC(=O)CCc3nc(-c4ccc(F)cc4C#N)no3)ccc21
Ki (Cannabinoid receptor 1 [5]): > 10000 nM
Ki (Cannabinoid receptor 2 [4]): 6.98 nM

O=C(CCc1nc(-c2ccc(F)cc2Br)no1)Nc1ccc2c(c1)c1ccccc1n2CCF
IC50 (Cannabinoid receptor 1 [5]): > 1000 nM
Ratio Ki (Homo sapiens): > 200
Ki (Cannabinoid receptor 2 [4]): 5.8 nM

O=C(CCc1nc(-c2ccc(F)cc2Br)no1)Nc1ccc2c(c1)c1ccccc1n2CCCCO
IC50 (Cannabinoid receptor 1 [5]): > 1000 nM
Ki (Cannabinoid receptor 2 [4]): 96 nM

O=C(CCc1nc(-c2ccc(Br)cc2F)no1)Nc1ccc2c(c1)c1ccccc1n2CCF
Ki (Cannabinoid receptor 2 [4]): 476 nM

Cc1ccc(-c2noc(CCCC(=O)Nc3ccc4c(c3)c3ccccc3n4CCO)n2)cc1
inhibition (Cannabinoid receptor 2 [3]): 4%

O=C(CCc1nc(-c2ccc(F)cc2)no1)Nc1ccc2c(c1)c1ccccc1n2CCF
IC50 (Cannabinoid receptor 1 [5]): > 1000 nM
Ki (Cannabinoid receptor 2 [4]): 41 nM

O=C(CCc1nc(-c2ccc(F)cc2Br)no1)Nc1ccc2c(c1)c1ccccc1n2CCCF
Ki (Cannabinoid receptor 2 [4]): 1800 nM

O=C(CCCc1nc(-c2ccc(Cl)cc2)no1)Nc1ccc2c(c1)c1ccccc1n2CCCO
inhibition (Cannabinoid receptor 2 [3]): 10%

CCCCOc1c(OC)ccc2cc(C(=O)NCc3ccc([18F])cc3)c(=O)[nH]c12
Ki (Cannabinoid receptor 1 [2]): > 10000 nM
Ki (Cannabinoid receptor 2 [6]): 2.8 nM

N#Cc1cc(F)ccc1-c1noc(CCC(=O)Nc2ccc3c(c2)c2ccccc2n3CCO)n1
Ki (Cannabinoid receptor 2 [4]): 486 nM

Cc1ccc(-c2noc(CCC(=O)Nc3ccc4c(c3)c3ccccc3n4CCF)n2)cc1
Ki (Cannabinoid receptor 2 [4]): 377 nM

COc1ccc(S(=O)(=O)c2ccc([C@H](C)NS(C)(=O)=O)cc2)c(S(=O)(=O)c2ccc(O[11CH3])cc2)c1
logP [7]: 2.15
Ki (Cannabinoid receptor 1 [2]): 79 nM
Ki (Cannabinoid receptor 2 [6]): 4.5 nM

O=C(CCc1nc(-c2ccc(Cl)cc2)no1)Nc1ccc2c(c1)c1ccccc1n2CCF
Ki (Cannabinoid receptor 2 [4]): 291 nM
